Activity, AUC(0-inf) and IC50 data for one molecule are collected here from ChEMBL document CHEMBL4229344 (Eur J Med Chem, 2018).

Data set [1] has as its target Tyrosine-protein kinase receptor TYRO3 (Homo sapiens) (UniProt Q06418). As to the kind of experiment: Binding affinity to wild-type human partial length TYRO3 (S497 to T814 residues) expressed in bacterial expression system assessed as residual binding level at 1 uM by Kinomescan method relative to control.
Data set [2] concerns the target Mitogen-activated protein kinase kinase kinase 4 (Homo sapiens) (UniProt Q9Y6R4). As to the kind of experiment: Binding affinity to wild-type human partial length MAP3K4 (G1319 to E1608 residues) expressed in bacterial expression system assessed as residual binding level at 1 uM by Kinomescan method relative to control.
For data set [3], the target named is Serine/threonine-protein kinase TAO3 (Homo sapiens) (UniProt Q9H2K8). As to the kind of experiment: Binding affinity to wild-type human partial length TAOK3 (M1 to T316 residues) expressed in mammalian expression system assessed as residual binding level at 1 uM by Kinomescan method relative to control.
Data set [4] addresses Homeodomain-interacting protein kinase 4 (Homo sapiens) (UniProt Q8NE63). As to the kind of experiment: Binding affinity to wild-type human partial length HIPK4 (M1 to V384 residues) expressed in bacterial expression system assessed as residual binding level at 1 uM by Kinomescan method relative to control. The method, boiled down:
(§1)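 Kinome-wide competition binding screen against a panel of 468 purified kinases/mutants, with the test compound at a single concentration of 1 μM. Read-out is the relative binding activity of each kinase in the presence of compound.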

The target in data set [5] is Serine/threonine-protein kinase haspin (Homo sapiens) (UniProt Q8TF76). As to the kind of experiment: Binding affinity to wild-type human partial length HASPIN (I452 to K798 residues) expressed in mammalian expression system assessed as residual binding level at 1 uM by Kinomescan method relative to control. In outline:
as §1

Data set [6] addresses CDK4/Cyclin D3 (Homo sapiens) (UniProt P11802+P30281). As to the kind of experiment: Binding affinity to wild-type human full length CDK4/cyclinD3 (M1 to E303 residues) expressed in mammalian expression system assessed as residual binding level at 1 uM by Kinomescan method relative to control. The method, boiled down: (§2)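 Single-concentration (1 μM) competition-binding screen run by KINOMEscan against a panel of 468 purified kinases and mutants. The read-out is the relative binding activity of the test compound to each kinase.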

For data set [7], the target named is Mitogen-activated protein kinase 3 (Homo sapiens) (UniProt P27361). As to the kind of experiment: Binding affinity to wild-type human full length ERK1 (M1 to P379 residues) expressed in bacterial expression system assessed as residual binding level at 1 uM by Kinomescan method relative to control. In outline: as §2
Data set [8] concerns the target Protein kinase C theta type (Homo sapiens) (UniProt Q04759). As to the kind of experiment: Binding affinity to wild-type human partial length PRKCQ (L350 to S706 residues) expressed in bacterial expression system assessed as residual binding level at 1 uM by Kinomescan method relative to control. The method, boiled down:
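KINOMEscan competition binding against a panel of 468 purified kinases/mutants, compound tested at 1 μM; readout is relative binding activity versus control.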

Data set [9] can be described thus: AUC (0 to infinity) in Sprague-Dawley rat at 10 mg/kg, po. It counts as ADME, organism-based. Particulars: in vivo. Further details: dose 10 mg/kg, route oral, time infinity. The method, boiled down: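 Male Sprague-Dawley rats (6–8 weeks) fasted overnight, dosed IV or orally; compound dissolved in 5% DMSO/40% PEG400/55% saline (dosing solution 1 mg/mL). Blood (~0.2 mL) from jugular vein into heparin; IV sampling 1 min–8 h, oral 5 min–24 h. Plasma separated by centrifugation at 2–8 °C, stored at −80 °C until analysis.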

For data set [10], the target named is High affinity nerve growth factor receptor (Homo sapiens) (UniProt P04629). As to the kind of experiment: Binding affinity to wild-type human partial length TRKA (G475 to G790 residues) expressed in mammalian expression system assessed as residual binding level at 1 uM by Kinomescan method relative to control.
Data set [11] has as its target Interferon-induced, double-stranded RNA-activated protein kinase (Homo sapiens) (UniProt P19525). As to the kind of experiment: Binding affinity to wild-type human partial length PRKR (F247 to C551 residues) expressed in bacterial expression system assessed as residual binding level at 1 uM by Kinomescan method relative to control.
Data set [12] deals with Tyrosine-protein kinase FRK (Homo sapiens) (UniProt P42685). As to the kind of experiment: Binding affinity to wild-type human partial length FRK (A215 to F503 residues) expressed in bacterial expression system assessed as residual binding level at 1 uM by Kinomescan method relative to control. In outline:
as §1

The target in data set [13] is Insulin-like growth factor 1 receptor (Homo sapiens) (UniProt P08069). As to the kind of experiment: Binding affinity to wild-type human partial length IGF1R (L972 to D1294 residues) expressed in bacterial expression system assessed as residual binding level at 1 uM by Kinomescan method relative to control.
In data set [14] the test system is Receptor-type tyrosine-protein kinase FLT3 (Homo sapiens), P36888 [D835H]. As to the kind of experiment: Binding affinity to human partial length FLT3 D835H mutant (V592 to Y969 residues) expressed in bacterial expression system assessed as residual binding level at 1 uM by Kinomescan method relative to control. In outline:
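Kinome-wide single-concentration binding screen (KINOMEscan) at 1 μM against a panel of 468 purified kinases and mutants. Read-out is relative binding of each kinase compared with control. Selectivity across the panel was summarised as an S(10) score.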

The target in data set [15] is Rho-associated protein kinase 2 (Homo sapiens) (UniProt O75116). As to the kind of experiment: Binding affinity to wild-type human partial length ROCK2 (M1 to T431 residues) expressed in mammalian expression system assessed as residual binding level at 1 uM by Kinomescan method relative to control.
Rho-associated protein kinase 2 (Homo sapiens), sequence (O75116 whole entry, looked up, the tested form may be a part): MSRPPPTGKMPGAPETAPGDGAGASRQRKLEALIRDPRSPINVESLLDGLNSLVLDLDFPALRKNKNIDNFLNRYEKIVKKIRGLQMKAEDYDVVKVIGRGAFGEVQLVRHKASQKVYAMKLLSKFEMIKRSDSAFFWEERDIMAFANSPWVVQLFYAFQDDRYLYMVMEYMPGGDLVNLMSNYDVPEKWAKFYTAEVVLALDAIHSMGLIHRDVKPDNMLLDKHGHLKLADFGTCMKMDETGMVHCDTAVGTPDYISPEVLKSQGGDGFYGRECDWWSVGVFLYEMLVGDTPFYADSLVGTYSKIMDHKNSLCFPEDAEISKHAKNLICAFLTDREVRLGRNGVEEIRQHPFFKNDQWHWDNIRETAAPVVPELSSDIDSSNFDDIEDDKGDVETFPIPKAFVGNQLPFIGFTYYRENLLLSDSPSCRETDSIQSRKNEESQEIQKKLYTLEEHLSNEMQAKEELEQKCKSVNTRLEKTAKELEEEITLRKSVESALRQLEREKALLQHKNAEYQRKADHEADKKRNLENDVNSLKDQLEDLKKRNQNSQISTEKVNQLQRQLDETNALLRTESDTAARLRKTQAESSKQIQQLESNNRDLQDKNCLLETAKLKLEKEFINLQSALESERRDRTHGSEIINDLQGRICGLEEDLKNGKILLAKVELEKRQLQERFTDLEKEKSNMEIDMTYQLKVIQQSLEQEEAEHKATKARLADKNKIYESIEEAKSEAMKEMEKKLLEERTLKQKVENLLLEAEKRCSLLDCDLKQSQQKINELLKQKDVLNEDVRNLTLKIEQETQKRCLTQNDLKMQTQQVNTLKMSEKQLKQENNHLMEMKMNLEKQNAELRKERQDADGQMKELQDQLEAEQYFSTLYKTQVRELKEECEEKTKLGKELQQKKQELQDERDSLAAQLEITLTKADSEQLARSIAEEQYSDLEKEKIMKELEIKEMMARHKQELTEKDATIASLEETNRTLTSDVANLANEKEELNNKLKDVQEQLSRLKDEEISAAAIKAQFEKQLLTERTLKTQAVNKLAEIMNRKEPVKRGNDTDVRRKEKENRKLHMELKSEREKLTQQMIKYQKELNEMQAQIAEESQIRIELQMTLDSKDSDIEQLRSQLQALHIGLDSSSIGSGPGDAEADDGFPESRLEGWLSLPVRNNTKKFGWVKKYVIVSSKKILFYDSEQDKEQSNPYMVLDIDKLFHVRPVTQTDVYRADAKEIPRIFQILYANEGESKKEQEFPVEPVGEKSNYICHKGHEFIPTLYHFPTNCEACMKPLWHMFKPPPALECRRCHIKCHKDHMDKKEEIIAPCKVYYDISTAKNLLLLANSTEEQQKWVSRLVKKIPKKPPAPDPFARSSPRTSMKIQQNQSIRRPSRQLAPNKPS
The target in data set [16] is T1, Epithelial discoidin domain-containing receptor 1 (Homo sapiens, UniProt Q08345). As to the kind of experiment: Inhibition of DDR1 (unknown origin) using poly(4:1 Glu,Tyr) peptide as substrate preincubated for 1 hr followed by addition of ATP and measured after 30 mins by ADP-Glo bioluminescence assay. For orientation: ADP-Glo turns the ADP formed in a reaction into a luminescent signal.
T1 sequence (Q08345 whole entry, the tested form may be a part): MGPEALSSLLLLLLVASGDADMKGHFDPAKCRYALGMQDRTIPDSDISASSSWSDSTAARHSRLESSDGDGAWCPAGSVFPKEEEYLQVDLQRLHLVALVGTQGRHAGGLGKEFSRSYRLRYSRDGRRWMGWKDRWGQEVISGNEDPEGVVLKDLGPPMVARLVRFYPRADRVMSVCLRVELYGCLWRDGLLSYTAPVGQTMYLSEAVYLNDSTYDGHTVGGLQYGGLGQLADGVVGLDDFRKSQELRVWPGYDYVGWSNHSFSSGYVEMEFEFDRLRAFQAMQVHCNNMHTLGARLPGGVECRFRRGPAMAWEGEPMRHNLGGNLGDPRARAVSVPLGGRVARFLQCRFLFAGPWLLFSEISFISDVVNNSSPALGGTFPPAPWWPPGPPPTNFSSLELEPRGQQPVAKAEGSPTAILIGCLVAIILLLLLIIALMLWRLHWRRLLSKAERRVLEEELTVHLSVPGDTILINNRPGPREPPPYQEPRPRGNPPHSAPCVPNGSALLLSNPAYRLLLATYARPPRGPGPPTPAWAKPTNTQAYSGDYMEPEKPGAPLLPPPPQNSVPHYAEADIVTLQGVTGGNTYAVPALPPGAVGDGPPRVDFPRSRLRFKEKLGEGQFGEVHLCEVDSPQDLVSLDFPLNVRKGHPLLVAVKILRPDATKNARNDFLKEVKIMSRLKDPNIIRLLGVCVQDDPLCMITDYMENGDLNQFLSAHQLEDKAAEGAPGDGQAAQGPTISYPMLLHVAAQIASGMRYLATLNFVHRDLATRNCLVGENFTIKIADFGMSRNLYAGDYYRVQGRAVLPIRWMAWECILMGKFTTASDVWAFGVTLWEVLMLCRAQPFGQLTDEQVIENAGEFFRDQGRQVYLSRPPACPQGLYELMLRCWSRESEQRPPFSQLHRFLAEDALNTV

The target in data set [17] is Serine/threonine-protein kinase 10 (Homo sapiens) (UniProt O94804). As to the kind of experiment: Binding affinity to wild-type human partial length LOK (E16 to V314 residues) expressed in bacterial expression system assessed as residual binding level at 1 uM by Kinomescan method relative to control. The method, boiled down: as §1
Data set [18] addresses Mitogen-activated protein kinase kinase kinase kinase 5 (Homo sapiens) (UniProt Q9Y4K4). As to the kind of experiment: Binding affinity to wild-type human partial length MAP4K5 (M1 to P297 residues) expressed in bacterial expression system assessed as residual binding level at 1 uM by Kinomescan method relative to control.
Data set [19] has as its target Serine/threonine-protein kinase N1 (Homo sapiens) (UniProt Q16512). As to the kind of experiment: Binding affinity to wild-type human partial length PKN1 (E598 to C948 residues) expressed in bacterial expression system assessed as residual binding level at 1 uM by Kinomescan method relative to control.
The target in data set [20] is Cyclin-dependent kinase 13 (Homo sapiens) (UniProt Q14004). As to the kind of experiment: Binding affinity to wild-type human partial length CDC2L5 (H675 to S1054 residues) expressed in mammalian expression system assessed as residual binding level at 1 uM by Kinomescan method relative to control.
The target of data set [21] is T1, Epithelial discoidin domain-containing receptor 1. As to the kind of experiment: Binding affinity to wild-type human partial length DDR1 (R565 to V876 residues) expressed in bacterial expression system assessed as residual binding level at 1 uM by Kinomescan method relative to control. The method, boiled down:
as §1

Homeodomain-interacting protein kinase 4 (Homo sapiens), sequence (Q8NE63 whole entry, the tested form may be a part): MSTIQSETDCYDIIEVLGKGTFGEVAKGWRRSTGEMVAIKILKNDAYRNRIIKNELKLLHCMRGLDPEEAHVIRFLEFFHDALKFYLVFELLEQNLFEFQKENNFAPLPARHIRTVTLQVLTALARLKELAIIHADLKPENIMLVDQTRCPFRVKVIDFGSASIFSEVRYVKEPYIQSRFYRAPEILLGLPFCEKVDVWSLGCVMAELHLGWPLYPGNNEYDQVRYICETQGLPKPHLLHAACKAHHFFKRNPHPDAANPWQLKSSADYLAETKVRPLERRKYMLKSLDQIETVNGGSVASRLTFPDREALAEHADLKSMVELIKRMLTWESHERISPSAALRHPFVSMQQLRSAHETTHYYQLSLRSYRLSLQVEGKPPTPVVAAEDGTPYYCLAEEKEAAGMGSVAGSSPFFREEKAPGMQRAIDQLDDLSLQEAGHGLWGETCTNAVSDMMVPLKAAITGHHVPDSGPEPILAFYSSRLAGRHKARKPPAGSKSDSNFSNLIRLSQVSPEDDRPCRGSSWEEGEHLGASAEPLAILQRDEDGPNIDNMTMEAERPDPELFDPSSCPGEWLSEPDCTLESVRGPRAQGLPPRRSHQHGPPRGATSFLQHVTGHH
Interferon-induced, double-stranded RNA-activated protein kinase (Homo sapiens), sequence (P19525 whole entry, the tested form may be a part): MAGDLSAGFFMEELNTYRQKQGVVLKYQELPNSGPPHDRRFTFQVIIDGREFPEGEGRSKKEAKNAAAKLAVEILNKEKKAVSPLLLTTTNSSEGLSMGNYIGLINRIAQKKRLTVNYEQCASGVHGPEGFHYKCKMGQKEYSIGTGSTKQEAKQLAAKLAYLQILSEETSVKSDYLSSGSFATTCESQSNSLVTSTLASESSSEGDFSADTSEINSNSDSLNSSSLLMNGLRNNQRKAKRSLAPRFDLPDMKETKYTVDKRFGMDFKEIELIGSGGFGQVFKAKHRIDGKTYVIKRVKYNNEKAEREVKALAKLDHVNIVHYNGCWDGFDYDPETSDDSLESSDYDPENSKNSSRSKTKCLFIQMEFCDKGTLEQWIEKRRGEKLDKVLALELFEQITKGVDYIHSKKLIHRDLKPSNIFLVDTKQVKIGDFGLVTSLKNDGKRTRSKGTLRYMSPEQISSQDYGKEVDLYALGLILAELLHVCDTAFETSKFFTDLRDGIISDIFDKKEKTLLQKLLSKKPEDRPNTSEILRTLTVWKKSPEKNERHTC
Serine/threonine-protein kinase N1 (Homo sapiens), sequence (Q16512 2-942 limits assumed): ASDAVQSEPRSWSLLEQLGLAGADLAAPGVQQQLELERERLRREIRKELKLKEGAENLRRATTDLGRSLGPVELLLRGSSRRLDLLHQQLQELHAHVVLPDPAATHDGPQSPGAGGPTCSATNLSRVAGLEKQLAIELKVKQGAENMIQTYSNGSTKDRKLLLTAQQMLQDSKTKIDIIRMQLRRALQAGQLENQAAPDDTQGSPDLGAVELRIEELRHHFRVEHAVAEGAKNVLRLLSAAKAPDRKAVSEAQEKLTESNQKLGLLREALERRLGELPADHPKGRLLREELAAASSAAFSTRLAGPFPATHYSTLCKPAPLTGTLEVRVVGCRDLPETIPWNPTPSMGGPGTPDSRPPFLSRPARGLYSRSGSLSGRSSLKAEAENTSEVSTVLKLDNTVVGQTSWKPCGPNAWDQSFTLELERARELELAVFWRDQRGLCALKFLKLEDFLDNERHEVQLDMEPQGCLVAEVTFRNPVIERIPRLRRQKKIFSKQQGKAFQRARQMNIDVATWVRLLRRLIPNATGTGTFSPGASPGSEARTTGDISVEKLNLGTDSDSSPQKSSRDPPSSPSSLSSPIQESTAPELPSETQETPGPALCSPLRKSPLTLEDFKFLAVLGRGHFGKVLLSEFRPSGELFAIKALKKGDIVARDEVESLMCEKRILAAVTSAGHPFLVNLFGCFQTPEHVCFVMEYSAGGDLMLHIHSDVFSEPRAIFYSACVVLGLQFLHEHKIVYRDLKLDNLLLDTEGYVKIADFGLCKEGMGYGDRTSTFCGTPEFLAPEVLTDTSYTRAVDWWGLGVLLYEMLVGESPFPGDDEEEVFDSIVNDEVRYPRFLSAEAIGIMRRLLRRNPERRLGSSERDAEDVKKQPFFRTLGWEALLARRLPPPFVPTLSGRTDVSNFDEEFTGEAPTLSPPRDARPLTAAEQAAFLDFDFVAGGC
Tyrosine-protein kinase FRK (Homo sapiens), sequence (P42685 whole entry, the tested form may be a part): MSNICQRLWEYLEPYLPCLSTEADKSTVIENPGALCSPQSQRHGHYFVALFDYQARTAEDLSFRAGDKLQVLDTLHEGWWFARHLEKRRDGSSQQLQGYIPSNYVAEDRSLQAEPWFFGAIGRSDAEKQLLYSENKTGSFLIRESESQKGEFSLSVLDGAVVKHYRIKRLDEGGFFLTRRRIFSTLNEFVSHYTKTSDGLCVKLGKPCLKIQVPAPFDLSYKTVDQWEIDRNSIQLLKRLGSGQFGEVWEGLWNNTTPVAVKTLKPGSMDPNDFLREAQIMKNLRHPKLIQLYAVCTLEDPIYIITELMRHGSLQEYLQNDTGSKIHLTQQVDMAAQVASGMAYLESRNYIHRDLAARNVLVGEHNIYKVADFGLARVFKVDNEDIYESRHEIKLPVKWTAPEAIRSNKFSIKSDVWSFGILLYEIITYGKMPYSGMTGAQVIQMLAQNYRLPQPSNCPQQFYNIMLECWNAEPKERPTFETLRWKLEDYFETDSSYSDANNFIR

Usually AUC(0-inf) stands for the area under the concentration-time curve extrapolated to infinity. A low value points to less exposure. For orientation: IC50 means the concentration that gives 50% inhibition. Higher therefore signals a need for much substance. Take `Cc1ccc(NC(=O)c2ccc(CN(CCN(C)C)C(=O)c3cccnc3)cc2)cc1Nc1nccc(-c2cccnc2)n1`: the Activity in data set [1] was 85%; in data set [2] it was 90%; in data set [3], 100%; in data set [4], 74%; in data set [5], 72%; in [6], 100%. Besides, the Activity in [7] stood at 95%; in data set [8] it was 83%; in [10], 95%; in [11], 100%; in data set [12] it was 80%; in data set [13], 95%. For the same molecule, the Activity in data set [14] came to 100%; in data set [15], 100%; in data set [17], 28%; in [18], 97%; in [19], 100%; in [20], 100%. The Activity in [21] amounted to 3.9%. This molecule gave an AUC(0-inf) in data set [9] of 115 ng·h/mL. In addition, half-maximal inhibition in data set [16] (IC50) was put at 2460 nM.
